≈ marks a conversion by molar mass, not a printed value. Calls of active or inactive are those of the source. The rule behind the calls is not given here.
Experiments:
[1] = system: Enterococcus faecium; test: Antibacterial activity against Enterococcus faecium ATCC 19434 after 20 hrs by broth microdilution method; assay type: functional; conditions: ATCC 19434, 20 h
How it was run: (§1)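 NCCLS broth microdilution in cation-adjusted Mueller–Hinton broth. Serial 2-fold compound dilutions were inoculated with 5 × 10⁴ CFU per 0.1 mL and incubated at 35 °C for 20 h before scoring the MIC.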

[2] = system: Staphylococcus aureus; test: Antibacterial activity against methicillin-sensitive […] Staphylococcus aureus ATCC 29213 after 20 hrs by broth microdilution method; assay type: functional; conditions: ATCC 29213, 20 h; how it was run: as §1
[3] = system: Enterococcus faecalis; test: Antibacterial activity against vancomycin-resistant Enterococcus faecalis SR7914 after 20 hrs by broth microdilution method; assay type: functional; conditions: SR7914, 20 h; how it was run: as §1
[4] = system: Staphylococcus aureus; test: Antibacterial activity against methicillin-resistant Staphylococcus aureus isolate SR3637 after 20 hrs by broth microdilution method; assay type: functional; conditions: isolate SR3637, 20 h; how it was run: as §1
[5] = system: Enterococcus faecium; test: Antibacterial activity against vancomycin-resistant Enterococcus faecium SR7917 after 20 hrs by broth microdilution method; assay type: functional; conditions: SR7917, 20 h; how it was run: as §1
[6] = system: Enterococcus faecalis; test: Antibacterial activity against Enterococcus faecalis ATCC 29212 after 20 hrs by broth microdilution method; assay type: functional; conditions: ATCC 29212, 20 h; how it was run: as §1
[7] = system: HepG2; test: Cytotoxicity against human HepG2 cells after 48 hrs by WST-8 assay; assay type: cell-based; conditions: HepG2, 48 h
How it was run: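 HepG2 cells in DMEM with 10% FBS were seeded at 1 × 10⁴ cells/well and treated 24 h later with varying concentrations for 48 h. WST-8 reagent was then added for 1.5 h at 37 °C, and absorbance read at 450 nm. Percentage growth inhibition was calculated against untreated cells, and IC50 was derived. Tunicamycin served as positive control.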

[8] = target: T1, Phospho-N-acetylmuramoyl-pentapeptide-transferase (Bacillus subtilis (strain 168), UniProt Q03521); test: Competitive inhibition of Bacillus subtilis MraY using UDP-MurNAc-pentapeptide as substrate after 30 mins by Lineweaver-Burk plot
T1 sequence (Q03521 whole entry): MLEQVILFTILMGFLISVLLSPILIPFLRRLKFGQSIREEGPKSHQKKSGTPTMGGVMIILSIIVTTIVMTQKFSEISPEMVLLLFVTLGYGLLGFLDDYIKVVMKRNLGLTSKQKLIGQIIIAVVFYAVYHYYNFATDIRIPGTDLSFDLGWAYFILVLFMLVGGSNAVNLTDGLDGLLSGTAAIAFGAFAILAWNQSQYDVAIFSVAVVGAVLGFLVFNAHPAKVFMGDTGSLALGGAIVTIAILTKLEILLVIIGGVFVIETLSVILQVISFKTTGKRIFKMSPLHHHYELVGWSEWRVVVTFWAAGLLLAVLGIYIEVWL
How it was run: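 B. subtilis MraY was assayed at pH 7.5 (100 mM Tris-HCl, 40 mM MgCl₂, 250 mM NaCl, 8.4 mM N-lauroylsarcosine), started by enzyme and run 30 min at 37 °C. Initial rates were taken at 0.25–1.5 mM UDP-MurNAc-[¹⁴C]pentapeptide, fixed 1 mM C₅₅-P, and several inhibitor levels. Lipid I was separated by TLC and scanned. Ki came from Lineweaver–Burk plots assuming a ping-pong Bi Bi mechanism.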

[9] = target: T2, Undecaprenyl-phosphate alpha-N-acetylglucosaminyl 1-phosphate transferase (Thermotoga maritima (strain ATCC 43589 / MSB8 / DSM 3109 / JCM 10099), UniProt Q9X1N5); test: Inhibition of Thermotoga maritima WecA using radiolabeled UDP-[14C]GlcNAc as substrate after 30 mins
T2 sequence (Q9X1N5 whole entry): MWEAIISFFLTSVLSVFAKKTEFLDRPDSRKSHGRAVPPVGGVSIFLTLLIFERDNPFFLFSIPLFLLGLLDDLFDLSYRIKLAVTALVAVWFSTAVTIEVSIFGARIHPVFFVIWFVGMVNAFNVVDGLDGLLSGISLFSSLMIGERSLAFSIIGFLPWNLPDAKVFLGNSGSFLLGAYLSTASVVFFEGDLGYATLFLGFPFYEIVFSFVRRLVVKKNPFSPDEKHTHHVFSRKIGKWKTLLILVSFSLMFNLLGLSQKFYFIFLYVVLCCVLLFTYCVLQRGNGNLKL
How it was run: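 Purified Thermotoga maritima WecA was assayed at pH 8 (100 mM Tris-HCl, 10 mM MgCl₂, 1.1 mM C₅₅-P, 0.16 mM UDP-[¹⁴C]GlcNAc, 92.7 mM Triton X-100), final concentrations. The reaction was started by enzyme, run 30 min at 65 °C and stopped at 100 °C for 1 min. C₅₅-PP-GlcNAc was separated by TLC and scanned. IC50 was relative to a no-inhibitor control, mean of triplicates.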

[10] = target: T1, Phospho-N-acetylmuramoyl-pentapeptide-transferase; test: Noncompetitive inhibition of Bacillus subtilis MraY using […] as substrate after 30 mins by Lineweaver-Burk plot
[11] = system: Bacillus subtilis; test: Antibacterial activity against Bacillus subtilis at 64 ug/ml; assay type: functional, organism-based

CC(C)[C@H](NC(=O)N[C@H](C(=O)N[C@@H](CCCCCCCc1ccc(-c2ccccc2)cc1)C(=O)NCCCN[C@H](C(=O)O)[C@H](O[C@@H]1O[C@H](CN)[C@@H](O)[C@H]1O)[C@H]1O[C@@H](n2ccc(=O)[nH]c2=O)[C@H](O)[C@@H]1O)[C@@H]1CCNC(=N)N1)C(=O)O
MIC [1]: 4 µg/mL (≈ 3.6 µM)
MIC [2]: 4 µg/mL (≈ 3.6 µM)
MIC [3]: 16 µg/mL (≈ 14.4 µM)
MIC [4]: 4 µg/mL (≈ 3.6 µM)
MIC [5]: 8 µg/mL (≈ 7.21 µM)
MIC [6]: 4 µg/mL (≈ 3.6 µM)
IC50 [7]: > 100 µg/mL

CCCCCCCCCCCCCCC[C@H](NC(=O)[C@@H](NC(=O)N[C@H](C(=O)O)C(C)C)[C@@H]1CCNC(=N)N1)C(=O)NCCCN[C@H](C(=O)O)[C@H](O[C@@H]1O[C@H](CN)[C@@H](O)[C@H]1O)[C@H]1O[C@@H](n2ccc(=O)[nH]c2=O)[C@H](O)[C@@H]1O
Ki [8]: 0.247 µM
MIC [1]: 4 µg/mL (≈ 3.74 µM)
MIC [2]: 2 µg/mL (≈ 1.87 µM)
MIC [3]: 4 µg/mL (≈ 3.74 µM)
MIC [4]: 4 µg/mL (≈ 3.74 µM)
IC50 [9]: 970 µM
Ki [10]: 0.247 µM
MIC [5]: 2 µg/mL (≈ 1.87 µM)
MIC [6]: 4 µg/mL (≈ 3.74 µM)

CC(C)C[C@@H](NC(=O)[C@@H](NC(=O)N[C@H](C(=O)O)C(C)C)[C@@H]1CCNC(=N)N1)C(=O)NCCCN[C@H](C(=O)O)[C@H](O[C@@H]1O[C@H](CN)[C@@H](O)[C@H]1O)[C@H]1O[C@@H](n2ccc(=O)[nH]c2=O)[C@H](O)[C@@H]1O
MIC [1]: > 64 µg/mL
MIC [2]: > 64 µg/mL
MIC [3]: > 64 µg/mL
MIC [4]: > 64 µg/mL
MIC [5]: > 64 µg/mL
MIC [6]: > 64 µg/mL
Activity [11]: inactive

CCCCOc1ccc(-c2ccc(CC[C@H](NC(=O)[C@@H](NC(=O)N[C@H](C(=O)O)C(C)C)[C@@H]3CCNC(=N)N3)C(=O)NCCCN[C@H](C(=O)O)[C@H](O[C@@H]3O[C@H](CN)[C@@H](O)[C@H]3O)[C@H]3O[C@@H](n4ccc(=O)[nH]c4=O)[C@H](O)[C@@H]3O)cc2)cc1
MIC [1]: 16 µg/mL (≈ 14.4 µM)
MIC [2]: 16 µg/mL (≈ 14.4 µM)
MIC [3]: 64 µg/mL (≈ 57.5 µM)
MIC [4]: 32 µg/mL (≈ 28.8 µM)
MIC [5]: 32 µg/mL (≈ 28.8 µM)
MIC [6]: 16 µg/mL (≈ 14.4 µM)
IC50 [7]: > 100 µg/mL

CC(C)C[C@H](NC(=O)[C@@H](NC(=O)N[C@H](C(=O)O)C(C)C)[C@@H]1CCNC(=N)N1)C(=O)NCCCN[C@H](C(=O)O)[C@H](O[C@@H]1O[C@H](CN)[C@@H](O)[C@H]1O)[C@H]1O[C@@H](n2ccc(=O)[nH]c2=O)[C@H](O)[C@@H]1O [MURAMYCIN D2]
MIC [1]: > 64 µg/mL
MIC [2]: > 64 µg/mL
MIC [3]: > 64 µg/mL
MIC [4]: > 64 µg/mL
MIC [5]: > 64 µg/mL
MIC [6]: > 64 µg/mL
Activity [11]: inactive

CC(C)C[C@H](NC(=O)[C@@H](NC(=O)N[C@H](C(=O)O)C(C)C)[C@@H]1CCN=C(N)N1)C(=O)NCCCN[C@H](C(=O)O)[C@H](O[C@@H]1O[C@H](CN)[C@@H](O)[C@H]1O)[C@H]1O[C@@H](n2ccc(=O)[nH]c2=O)[C@H](O)[C@@H]1O [MURAMYCIN D2]
Ki [8]: 0.0076 µM
IC50 [9]: 1230 µM
Ki [10]: 0.0076 µM

CCCCCCOc1ccc(-c2ccc([C@H](NC(=O)[C@@H](NC(=O)N[C@H](C(=O)O)C(C)C)[C@@H]3CCNC(=N)N3)C(=O)NCCCN[C@H](C(=O)O)[C@H](O[C@@H]3O[C@H](CN)[C@@H](O)[C@H]3O)[C@H]3O[C@@H](n4ccc(=O)[nH]c4=O)[C@H](O)[C@@H]3O)cc2)cc1
MIC [1]: 4 µg/mL (≈ 3.6 µM)
MIC [2]: 4 µg/mL (≈ 3.6 µM)
MIC [3]: 8 µg/mL (≈ 7.19 µM)
MIC [4]: 8 µg/mL (≈ 7.19 µM)
MIC [5]: 4 µg/mL (≈ 3.6 µM)
MIC [6]: 8 µg/mL (≈ 7.19 µM)
IC50 [7]: > 100 µg/mL

CCCCCCCCCCCCCCC[C@@H](NC(=O)[C@@H](NC(=O)N[C@H](C(=O)O)C(C)C)[C@@H]1CCNC(=N)N1)C(=O)NCCCN[C@H](C(=O)O)[C@H](O[C@@H]1O[C@H](CN)[C@@H](O)[C@H]1O)[C@H]1O[C@@H](n2ccc(=O)[nH]c2=O)[C@H](O)[C@@H]1O
Ki [8]: 0.698 µM
MIC [1]: 0.5 µg/mL (≈ 0.467 µM)
MIC [2]: 2 µg/mL (≈ 1.87 µM)
MIC [3]: 4 µg/mL (≈ 3.74 µM)
MIC [4]: 4 µg/mL (≈ 3.74 µM)
IC50 [9]: 1340 µM
Ki [10]: 0.698 µM
MIC [5]: 0.25 µg/mL (≈ 0.234 µM)
MIC [6]: 2 µg/mL (≈ 1.87 µM)
IC50 [7]: > 100 µg/mL

From ChEMBL document CHEMBL1933006, “Mechanistic analysis of muraymycin analogues: a guide to the design of MraY inhibitors” (J Med Chem, 2011)
